# The list is not random: actives were taken first. Their share in the collection is about 2%.
# PG9 binder: binders of HIV-1 gp120 antibody PG9, primary screen, biochemical, TR-FRET; TR-FRET gp120-PG9 antibody binding; HIV-1 gp120 / PG9 antibody interaction; inhibition, % at 6.7 µM; 360,000 tested, 0.43% active; AID 624416, 2012; in the data active means inhibition above about 8.5%
# NR2E3 ag-1: NR2E3 agonists in two-hybrid cells, primary screen, cell-based, luminescence, CHO-S, Gal4-NCOR/VP16-NR2E3. Photoreceptor-specific nuclear receptor (Homo sapiens), Q9Y5X4. luciferase. inhibition of corepressor binding, % at 3.98 µM. 360,000 tested, 0.35% active;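 active means inhibition above the mean of all tested compounds plus 3 SD, cut at about 70% in these data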;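 further: higher means lower luciferase signal from less NR2E3 corepressor binding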
# Target sequence (Q9Y5X4 whole entry, looked up, the tested form may be a part): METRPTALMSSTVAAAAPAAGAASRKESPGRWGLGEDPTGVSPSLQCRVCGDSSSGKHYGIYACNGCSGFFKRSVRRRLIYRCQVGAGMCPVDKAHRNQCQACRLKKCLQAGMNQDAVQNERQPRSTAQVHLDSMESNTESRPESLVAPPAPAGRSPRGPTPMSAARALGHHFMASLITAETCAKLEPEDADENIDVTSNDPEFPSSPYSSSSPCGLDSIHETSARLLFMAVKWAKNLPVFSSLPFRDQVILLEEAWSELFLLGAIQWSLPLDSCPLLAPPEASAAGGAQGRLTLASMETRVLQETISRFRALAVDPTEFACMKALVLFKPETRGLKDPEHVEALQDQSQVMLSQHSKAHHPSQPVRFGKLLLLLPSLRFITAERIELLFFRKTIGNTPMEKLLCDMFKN
# Neddyl block: inhibitors of cullin neddylation, primary screen, biochemical, TR-FRET, uHTS, NAE and Ubc12 | NEDD8-conjugating enzyme Ubc12 (Homo sapiens) + NEDD8-activating enzyme E1 regulatory … | calls only at 25 µM | 360,000 tested, 0.58% active; in the data active means inhibition above about 36%
# NR2E3 ag-2: inhibitors of NR2E3-RetCOR corepressor binding, primary screen, NR2E3 agonist project, biochemical, TR-FRET, GST-NR2E3, biotin-RetCOR. 320,000 tested, 0.12% active. 1536-well. Photoreceptor-specific nuclear receptor (Homo sapiens), Q9Y5X4. inhibition of corepressor binding, % at 4.78 µM;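 active means percent inhibition above the cutoff of mean plus 3 SD of all tested compounds, set per screening campaign, cut at about 20% in these data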
#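 Assay system: NR2E3–RetCOR corepressor complex. Quantity: 1.35 nM GST-NR2E3. Buffer or medium: pH 7.5 Tris-based buffer. Reagent: biotinylated RetCOR corepressor at 7 nM final. Schedule: 5 h at 4 °C. Detection: TR-FRET, emission read at 617 and 671 nm. Replicates: one well per compound, singlicate testing.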
# NR1D1 modulator: modulators of Rev-erb alpha DNA binding, primary screen, biochemical, FITC-DNA, fluorescence polarization, uHTS; AID 1259318, 2017; Rev-erbα–FITC-DNA binding, 90 min; Nuclear receptor subfamily 1 group D member 1 (Homo sapiens), P20393; activity, % at 10 µM; 370,000 tested, 0.79% active;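 active means activity above about 14%, limit read from the data; passing the limit was not always enough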
# NR2E3 ag confirm: NR2E3 agonist confirmation in cells, cell-based, luminescence, CHO-S two-hybrid; inhibition, % at 3.98 µM; shares compounds with NR2E3 ag-1; AID 624378, 2012; 2,300 tested, 51% active; CHO-S mammalian two-hybrid NR2E3-NCOR, luciferase luminescence;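 active means average inhibition above a cutoff equal to the mean inhibition of all tested compounds plus one SD, cut at about 70% in these data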
# GAL4-VP16 luc: GAL4-VP16 reporter modulators, confirmation, counter-screen for NR2E3 agonist project, cell-based, luminescence, CHO-S, high throughput | CHO-S GAL4-VP16 luciferase reporter | AID 624379, 2012 | 2,300 tested, 29% active | inhibition, % at 3.98 µM | shares compounds with NR2E3 ag-1;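 active means mean inhibition above a cutoff equal to the average over all tested compounds plus one standard deviation, cut at about 70% in these data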;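 further: luciferase from a UAS reporter driven by GAL4-VP16 transactivation; higher means less reporter light so more repression of VP16 activity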
# Numbers stand for hits; n = inactive; x = no result given.
SMILES,PG9 binder,NR2E3 ag-1,Neddyl block,NR2E3 ag-2,NR1D1 modulator,NR2E3 ag confirm,GAL4-VP16 luc
Cn1c(=O)c2c(nc(NCc3ccco3)n2C/C=C/c2ccccc2)n(C)c1=O,n,n,n,n,n,87.6,n
COc1cccc(OC)c1OCCCCCc1c(C)n[nH]c1C,n,n,n,n,n,n,n
O=C(c1cc(C2CCCCN2S(=O)(=O)c2cccs2)on1)N1CCOCC1 (centres undefined),n,n,n,x,n,x,x
Cc1cccc(C)c1NC(=O)C1(C)CSCC(=O)N1Cc1cccc(C(F)(F)F)c1 (centres undefined),n,x,n,x,n,x,x
C/C(=N\NC(=S)NCCc1ccccc1)c1ccc(O)cc1O,n,78,n,n,n,n,n
C/C(=N\NC(=S)NCc1ccccc1)c1ccccc1,n,n,n,n,n,n,n
Cc1ccc(NS(=O)(=O)c2ccc(C(=O)N3CCN(c4ncccn4)CC3)cc2)cc1,n,83,n,n,n,74,n
CCN(CC)c1ccc(/C=N/NC(=S)NC)c(O)c1,n,n,n,n,n,n,n
COc1ccc(-c2cc3nc(C)cc(N4CCN(C(=O)c5ccoc5)CC4)n3n2)cc1,n,n,x,x,n,x,x
COc1ccc2oc(C(=O)Nc3nnc(C)s3)c(C)c2c1,n,n,n,n,n,x,x
COc1cccc(/C=N/Nc2ccc([N+](=O)[O-])cn2)c1O,n,103.2,n,n,n,99.0,93.0
COC(=O)c1c(NC(=O)CN2C(=O)NC3(CCC(C(C)(C)C)CC3)C2=O)sc2c1CCCCC2 (centres undefined),n,n,n,n,n,x,x
CC1=C(C(=O)N(C(C)C)C(C)C)CC(CC(=O)NC(c2ccccc2)c2ccccc2)C(=O)N1Cc1ccc(C(C)(C)C)cc1 (centres undefined),n,n,n,x,n,x,x
O=C1C(=O)N(c2nccs2)C(c2ccccc2F)/C1=C(\O)c1ccc2c(c1)OCCO2 (centres undefined),n,93,n,n,n,92,n
COc1ccc(C(=O)Nc2sc3c(c2C#N)CCN(C(C)=O)C3)cc1,n,n,n,n,n,x,x
CC1=CC(C)(C)N2C(=O)C3(NCCc4c3[nH]c3ccccc43)c3cc(C)cc1c32 (centres undefined),n,n,n,n,n,n,n
N#Cc1cc2c(nc1SCC(=O)N1CCOCC1)CCCCC2,n,72.8,n,n,n,n,n
COc1cnc(-c2ccccn2)nc1Oc1ccc(Cl)c2ccccc12,n,n,n,n,n,n,n
COc1ccc(CCNC(=O)c2c([S-])n(-c3ccc(C)cc3)c3cccc[n+]23)cc1,n,n,n,n,n,x,x
COc1ccc(N2CCN(CCNS(=O)(=O)c3cccs3)CC2)cc1,x,x,x,x,n,x,x
CCCC1CCC2(CC1)CCC2OC(=O)Nc1cccc(C(F)(F)F)c1 (centres undefined),x,x,x,x,n,x,x
COc1ccc2cc(C#N)c(SCC(=O)N3CC(=O)Nc4ccccc43)nc2c1,x,n,n,n,x,x,x
Cc1cc(C(=O)Nc2ccc(Cl)cc2)c(C)n1-c1ccccc1,n,88.5,n,n,n,82.1,n
Cc1nc2oc3ccccc3c(=O)c2cc1C(=O)O,n,n,n,n,n,x,x
CCCCN1CCCOc2cc(Br)ccc2S1(=O)=O,x,x,x,x,n,x,x
SMILES,PG9 binder,NR2E3 ag-1,Neddyl block,NR2E3 ag-2,NR1D1 modulator,NR2E3 ag confirm,GAL4-VP16 luc
COc1ccccc1NC(=O)CSc1nnnn1-c1ccc2c(c1)OCO2,n,n,n,n,n,n,n
CC(=O)NCC1CCCN(Cc2cn(-c3ccccc3F)nc2-c2cc(C)sc2C)C1 (centres undefined),n,n,n,n,n,x,x
C/C(=N\NC(=S)NCCc1ccccc1)c1ccc(Cl)cc1Cl,n,n,n,n,n,x,x
CCCn1c(C)cc(/C=C(\C#N)C(=O)OCC(=O)Nc2cccc(OC)c2)c1C,n,n,n,n,n,x,x
O=S(=O)(Nc1cccc(-c2cn3cccnc3n2)c1)c1ccc(-c2ccccc2)cc1,n,n,x,n,n,n,n
CCN(CC)C(=O)c1cccc(-c2csc(C(C)(O)c3ccc(F)c(F)c3)n2)c1 (centres undefined),x,n,n,x,x,n,n
CN(C)c1ccc(CNc2ncnc3sccc23)cc1,n,99,n,n,n,93,n
O=C(C(=O)c1cc(Br)ccc1O)c1cc(Br)ccc1O,n,99.4,n,x,n,100.4,92.0
Cc1ccc(S(=O)(=O)Nc2ccccc2C(=O)Nc2nc(-c3ccc(F)cc3)cs2)cc1,n,94,x,n,n,98,84
O=C1C(=O)N(c2nccs2)C(c2ccccc2)/C1=C(\O)c1ccc2c(c1)OCCO2 (centres undefined),x,76,n,n,x,82,n
CCC(C)Oc1cc(-c2ccnc(Nc3cccc(Cl)c3)n2)ccn1 (centres undefined),n,n,n,n,n,94.0,n
CC(C)[C@H](CO)N(Cc1cccc(F)c1)c1nc(Nc2cccc(Cl)c2)c2ncn(C(C)C)c2n1,n,n,n,n,n,x,x
Cc1cccc(C)c1OCC(=O)N[C@@H](Cc1ccccc1)[C@@H](O)C[C@H](Cc1ccccc1)NC(=O)[C@H](C(C)C)N1CCCNC1=O,x,x,x,x,n,x,x
CN1C(=O)C2(NCCc3c2[nH]c2ccccc32)c2ccccc21 (centres undefined),n,n,n,n,n,x,x
CCCCCCCCCC1(CC(=O)OCC)SCCN1C(N)=O (centres undefined),n,n,n,x,n,x,x
O=C(OCCn1c(=S)sc2ccccc21)c1ccccc1,n,n,n,x,n,x,x
Clc1ccccc1C(c1ccccc1)(c1ccccc1)n1ccnc1,n,n,n,n,x,n,n
Cc1ccc(-n2c(SCC(=O)O)nc3sc4c(c3c2=O)CC(C)(C)SC4)cc1,n,n,n,x,n,x,x
CSc1nc2c(c(-c3ccccc3)c1C#N)CCC2,n,n,n,n,n,x,x
Cc1ccc(NC(=O)c2cc(C)n(-c3ccccc3)c2C)cc1,n,n,n,n,n,n,n
Cc1ccc(NS(=O)(=O)c2ccc3c(c2)NC(=O)CCS3)cc1C,n,n,n,n,n,n,n
Cc1nc2scc(C)n2c(=O)c1S(=O)(=O)NCCc1ccc(Cl)cc1,n,n,n,n,n,x,x
Cc1ccc(NS(=O)(=O)c2ccc(C(=O)N3CCN(S(=O)(=O)c4ccccc4)CC3)cc2)cc1,n,n,n,n,n,n,n
Cc1nc2ccc(NS(=O)(=O)c3c(F)cc(F)cc3Br)cc2s1,n,74.7,n,n,n,71.6,n

# Assay outcomes deposited in PubChem BioAssay by several laboratories.
